The subject of data set [1] is Rattus norvegicus. Nature of the data set: Evaluated for the distribution of radioactivity in tissues of female Fischer rats liver after 5 minutes intravenous administration; dose/g, range 0.93-1.20. It is filed as ADME, organism-based. The settings on record: in vivo. Put shortly:
(§1)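 Female Fischer 344 rats (10-12 weeks, 170-200 g), fed ad libitum, got a single iv tail-vein injection under ether anaesthesia of the 125I-labelled cation (2.85-8.38 μCi). The tracer was dissolved in Me2SO, diluted with saline to 1% Me2SO and filtered. At the set times rats were killed by cervical fracture and blood taken by cardiac puncture. Organs were rinsed, blotted, weighed and gamma-counted against injectate standards. Results are %dose/g, mean and range, n=5. Thyroid weight was taken as 7.5 mg/100 g body weight.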

Data set [2] has as its system Rattus norvegicus. The data set can be described thus: Evaluated for the distribution of radioactivity in tissues of female Fischer rats kidneys after 5 minutes intravenous administration; dose/g, range 9.87-11.9. It is filed as ADME, organism-based, Kidney. Conditions: in vivo.
Data set [3] relates to Rattus norvegicus. Nature of the data set: Evaluated for the distribution of radioactivity in tissues of female Fischer rats kidneys after 60 minutes intravenous administration; dose/g, range 3.33-4.68. It is filed as ADME, organism-based, Kidney. Conditions: in vivo, 1 h.
Data set [4] concerns Rattus norvegicus. The data set can be described thus: Evaluated for the distribution of radioactivity in tissues of female Fischer rats heart after 30 minutes intravenous administration; dose/g, range 2.47-2.96. It is filed as ADME, organism-based. Conditions: in vivo, 0.5 h.
Data set [5] relates to Rattus norvegicus. The data set can be described thus: Evaluated for the distribution of radioactivity in tissues of female Fischer rats lungs after 30 minutes intravenous administration; dose/g, range 1.07-1.30. It is filed as ADME, organism-based, Lung. The settings on record: in vivo, 0.5 h. Put shortly:
as §1

Data set [6] has as its system Rattus norvegicus. Nature of the data set: Evaluated for the distribution of radioactivity in tissues of female Fischer rats thyroid after 5 minutes intravenous administration; dose/g, range 29-36. It is filed as ADME, organism-based, Thyroid gland. The settings on record: in vivo. The gist of the method:
as §1

For data set [7], the system named is Rattus norvegicus. Nature of the data set: Evaluated for the distribution of radioactivity in tissues of female Fischer rats blood after 60 minutes intravenous administration; dose/g, range 0.16-0.21. It is filed as ADME, organism-based. Conditions: in vivo, 1 h.
In data set [8] the test system is Rattus norvegicus. Nature of the data set: Evaluated for the distribution of radioactivity in tissues of female Fischer rats heart after 60 minutes intravenous administration; dose/g, range 2.88-4.32. Conditions: in vivo, 1 h. It is filed as ADME, organism-based.
Data set [9] concerns Rattus norvegicus. Nature of the data set: Evaluated for the distribution of radioactivity in tissues of female Fischer rats liver after 60 minutes intravenous administration; dose/g, range 0.14-0.19. It is filed as ADME, organism-based. The settings on record: in vivo, 1 h. The gist of the method:
as §1

Data set [10] deals with Rattus norvegicus. The data set can be described thus: Evaluated for the distribution of radioactivity in tissues of female Fischer rats thyroid after 60 minutes intravenous administration; dose/g, range 55-102. It is filed as ADME, organism-based, Thyroid gland. The settings on record: in vivo, 1 h. The gist of the method: as §1
Data set [11] concerns Rattus norvegicus. The data set can be described thus: Evaluated for the distribution of radioactivity in tissues of female Fischer rats liver after 30 minutes intravenous administration.; dose/g, range 0.23-0.29. The settings on record: in vivo, 0.5 h. It is filed as ADME, organism-based.
In data set [12] the test system is Rattus norvegicus. Nature of the data set: Evaluated for the distribution of radioactivity in tissues of female Fischer rats kidneys after 30 minutes intravenous administration; dose/g, range 6.28-7.41. It is filed as ADME, organism-based, Kidney. The settings on record: in vivo, 0.5 h.
Data set [13] concerns Rattus norvegicus. Nature of the data set: Evaluated for the distribution of radioactivity in tissues of female Fischer rats thyroid after 30 minutes intravenous administration; dose/g, range 33-60. It is filed as ADME, organism-based, Thyroid gland. The settings on record: in vivo, 0.5 h. The gist of the method:
as §1

The subject of data set [14] is Rattus norvegicus. The data set can be described thus: Evaluated for the distribution of radioactivity in tissues of female Fischer rats blood after 30 minutes intravenous administration; dose/g, range 0.25-0.32. The settings on record: in vivo, 0.5 h. It is filed as ADME, organism-based.
The subject of data set [15] is Rattus norvegicus. The data set can be described thus: Evaluated for the distribution of radioactivity in tissues of female Fischer rats lungs after 5 minutes intravenous administration; dose/g, range 1.20-1.52. Conditions: in vivo. It is filed as ADME, organism-based, Lung. The gist of the method:
as §1

The subject of data set [16] is Rattus norvegicus. Nature of the data set: Evaluated for the distribution of radioactivity in tissues of female Fischer rats heart after 5 minutes intravenous administration; dose/g, range 2.72-3.52. It is filed as ADME, organism-based. Conditions: in vivo.
Data set [17] deals with Rattus norvegicus. The data set can be described thus: Evaluated for the distribution of radioactivity in tissues of female Fischer rats lungs after 60 minutes intravenous administration; dose/g, range 0.97-1.54. It is filed as ADME, organism-based, Lung. The settings on record: in vivo, 1 h. The gist of the method: as §1
Data set [18] concerns Rattus norvegicus. The data set can be described thus: Evaluated for the distribution of radioactivity in tissues of female Fischer rats blood after 5 minutes intravenous administration; dose/g, range 0.44-0.52. It is filed as ADME, organism-based. The settings on record: in vivo.
Data set [19] has as its system Rattus norvegicus. Nature of the data set: Evaluated for the distribution of radioactivity in tissues of female Fischer rats blood after 5 minutes intravenous administration; dose/g, range 0.32-0.46. It is filed as ADME, organism-based. The settings on record: in vivo.
Data set [20] relates to Rattus norvegicus. The data set can be described thus: Evaluated for the distribution of radioactivity in tissues of female Fischer rats blood after 30 minutes intravenous administration; dose/g, range 0.18-0.24. It is filed as ADME, organism-based. The settings on record: in vivo, 0.5 h.
Data set [21] relates to Rattus norvegicus. Nature of the data set: Evaluated for the distribution of radioactivity in tissues of female Fischer rats heart after 60 minutes intravenous administration; dose/g, range 3.21-3.92. It is filed as ADME, organism-based. Conditions: in vivo, 1 h.
In data set [22] the test system is Rattus norvegicus. Nature of the data set: Evaluated for the distribution of radioactivity in tissues of female Fischer rats liver after 30 minutes intravenous administration; dose/g, range 0.22-0.30. It is filed as ADME, organism-based. The settings on record: in vivo, 0.5 h.
For data set [23], the system named is Rattus norvegicus. Nature of the data set: Evaluated for the distribution of radioactivity in tissues of female Fischer rats kidneys after 60 minutes intravenous administration; dose/g, range 5.02-6.57. It is filed as ADME, organism-based, Kidney. The settings on record: in vivo, 1 h.
For data set [24], the system named is Rattus norvegicus. Nature of the data set: Evaluated for the distribution of radioactivity in tissues of female Fischer rats lungs after 60 minutes intravenous administration; dose/g, range 0.94-1.36. It is filed as ADME, organism-based, Lung. The settings on record: in vivo, 1 h. Put shortly: as §1
Data set [25] relates to Rattus norvegicus. The data set can be described thus: Evaluated for the distribution of radioactivity in tissues of female Fischer rats thyroid after 60 minutes intravenous administration; dose/g, range 32-43. It is filed as ADME, organism-based, Thyroid gland. Conditions: in vivo, 1 h. The gist of the method: as §1
Data set [26] concerns Rattus norvegicus. Nature of the data set: Evaluated for the distribution of radioactivity in tissues of female Fischer rats kidneys after 5 minutes intravenous administration; dose/g, range 11.7-14.6. It is filed as ADME, organism-based, Kidney. The settings on record: in vivo.
In data set [27] the test system is Rattus norvegicus. Nature of the data set: Evaluated for the distribution of radioactivity in tissues of female Fischer rats heart after 5 minutes intravenous administration; dose/g, range 2.82-3.86. It is filed as ADME, organism-based. Conditions: in vivo.
For data set [28], the system named is Rattus norvegicus. The data set can be described thus: Evaluated for the distribution of radioactivity in tissues of female Fischer rats blood after 60 minutes intravenous administration; dose/g, range 0.15-0.20. It is filed as ADME, organism-based. The settings on record: in vivo, 1 h.
In data set [29] the test system is Rattus norvegicus. The data set can be described thus: Evaluated for the distribution of radioactivity in tissues of female Fischer rats lungs after 5 minutes intravenous administration; dose/g, range 1.18-1.44. It is filed as ADME, organism-based, Lung. The settings on record: in vivo. The gist of the method: as §1
Data set [30] has as its system Rattus norvegicus. Nature of the data set: Evaluated for the distribution of radioactivity in tissues of female Fischer rats thyroid after 30 minutes intravenous administration; dose/g, range 29-44. It is filed as ADME, organism-based, Thyroid gland. The settings on record: in vivo, 0.5 h. Put shortly:
as §1

For data set [31], the system named is Rattus norvegicus. The data set can be described thus: Evaluated for the distribution of radioactivity in tissues of female Fischer rats liver after 5 minutes intravenous administration; dose/g, range 1.06-1.70. It is filed as ADME, organism-based. The settings on record: in vivo. Put shortly:
as §1

Data set [32] has as its system Rattus norvegicus. The data set can be described thus: Evaluated for the distribution of radioactivity in tissues of female Fischer rats liver after 60 minutes intravenous administration; dose/g, range 0.15-0.19. It is filed as ADME, organism-based. Conditions: in vivo, 1 h. The gist of the method:
as §1

The test system of data set [33] is Rattus norvegicus. Nature of the data set: Evaluated for the distribution of radioactivity in tissues of female Fischer rats lungs after 30 minutes intravenous administration; dose/g, range 1.12-1.39. It is filed as ADME, organism-based, Lung. The settings on record: in vivo, 0.5 h. The gist of the method:
as §1

For data set [34], the system named is Rattus norvegicus. Nature of the data set: Evaluated for the distribution of radioactivity in tissues of female Fischer rats thyroid after 5 minutes intravenous administration; dose/g, range 16-32. Conditions: in vivo. It is filed as ADME, organism-based, Thyroid gland. Put shortly:
as §1

Data set [35] relates to Rattus norvegicus. Nature of the data set: Evaluated for the distribution of radioactivity in tissues of female Fischer rats heart after 30 minutes intravenous administration; dose/g, range 2.67-3.69. Conditions: in vivo, 0.5 h. It is filed as ADME, organism-based.
In data set [36] the test system is Rattus norvegicus. The data set can be described thus: Evaluated for the distribution of radioactivity in tissues of female Fischer rats kidneys after 30 minutes intravenous administration; dose/g, range 6.47-10.2. It is filed as ADME, organism-based, Kidney. Conditions: in vivo, 0.5 h.

Turning to `I/C=C/CCC[P+](C1CCCCC1)(C1CCCCC1)C1CCCCC1.[I-]`, the Distribution in data set [1] stood at 1.06%; in data set [2], 11.06%; in data set [3] it was 4.15%; in [4] it was 2.67%; in [5], 1.2%; in data set [6], 31%. Besides, the Distribution in [7] is given as 0.19%; in data set [8] it was 3.42%; in data set [9], 0.17%; in [10], 71%; in data set [11], 0.25%; in data set [12], 6.89%. For the same compound, the Distribution in data set [13] amounted to 45%; in [14], 0.28%; in data set [15], 1.31%; in data set [16] it was 2.99%; in [17] it was 1.16%; in [18] it was 0.47%.

Turning to `I/C=C/CCC[P+](c1ccccc1)(C1CCCCC1)C1CCCCC1.[I-]`, the Distribution amounted to 0.37% in [19]; 0.2% in data set [20]; 3.47% in data set [21]; 0.26% in data set [22]; 5.66% in data set [23]; 1.15% in data set [24]. Further, the Distribution in [25] is on record as 39%; in [26] it was 13.07%; in data set [27], 3.44%; in data set [28], 0.17%; in data set [29] it was 1.32%; in [30], 38%. The Distribution in data set [31] is given as 1.39%; in [32], 0.17%; in data set [33], 1.24%; in data set [34], 25%; in [35] it was 3.17%; in [36], 8.41%.
